Assay [1] deals with T1, Retinoic acid receptor beta (Homo sapiens) (UniProt P10826).
T1 sequence (whole entry): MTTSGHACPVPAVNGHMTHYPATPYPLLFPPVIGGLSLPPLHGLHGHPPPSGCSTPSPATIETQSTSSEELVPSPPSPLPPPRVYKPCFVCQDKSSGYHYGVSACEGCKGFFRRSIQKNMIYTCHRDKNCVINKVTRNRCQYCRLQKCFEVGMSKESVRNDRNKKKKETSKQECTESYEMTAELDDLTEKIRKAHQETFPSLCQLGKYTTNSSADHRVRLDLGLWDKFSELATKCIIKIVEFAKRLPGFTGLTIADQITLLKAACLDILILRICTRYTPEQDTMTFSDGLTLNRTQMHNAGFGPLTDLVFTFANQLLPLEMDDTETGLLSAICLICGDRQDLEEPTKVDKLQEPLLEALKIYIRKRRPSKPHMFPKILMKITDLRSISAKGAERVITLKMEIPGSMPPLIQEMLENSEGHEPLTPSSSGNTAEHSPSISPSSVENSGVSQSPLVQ
Put plainly: Relative EC30 for human RAR-beta receptor as EC30(compound) divided EC30(ATRA); Inactive.

In assay [2] the target is T1, Retinoic acid receptor beta (Homo sapiens). Put plainly: Percent maximal induction of human RAR-beta receptor relative to ATRA; Inactive. In kind it is functional.
For assay [3], the target named is T2, Retinoic acid receptor alpha (Homo sapiens) (UniProt P10276).
T2 sequence (whole entry): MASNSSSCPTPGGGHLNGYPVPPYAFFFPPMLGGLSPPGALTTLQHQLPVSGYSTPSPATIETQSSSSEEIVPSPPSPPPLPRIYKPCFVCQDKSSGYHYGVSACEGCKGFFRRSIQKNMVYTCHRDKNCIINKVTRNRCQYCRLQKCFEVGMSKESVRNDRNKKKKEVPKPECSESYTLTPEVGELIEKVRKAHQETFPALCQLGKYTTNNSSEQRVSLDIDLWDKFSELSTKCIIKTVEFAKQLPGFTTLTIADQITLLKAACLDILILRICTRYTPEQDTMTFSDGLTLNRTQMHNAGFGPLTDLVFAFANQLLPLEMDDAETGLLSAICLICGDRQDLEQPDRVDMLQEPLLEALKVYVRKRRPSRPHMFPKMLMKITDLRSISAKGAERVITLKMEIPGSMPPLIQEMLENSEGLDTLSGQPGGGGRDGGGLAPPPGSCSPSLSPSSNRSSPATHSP
Put plainly: Percent maximal induction of human RAR-alpha receptor relative to ATRA; Inactive. It counts as functional.

Assay [4] has as its target T3, Retinoic acid receptor gamma (Homo sapiens) (UniProt P13631).
T3 sequence (whole entry): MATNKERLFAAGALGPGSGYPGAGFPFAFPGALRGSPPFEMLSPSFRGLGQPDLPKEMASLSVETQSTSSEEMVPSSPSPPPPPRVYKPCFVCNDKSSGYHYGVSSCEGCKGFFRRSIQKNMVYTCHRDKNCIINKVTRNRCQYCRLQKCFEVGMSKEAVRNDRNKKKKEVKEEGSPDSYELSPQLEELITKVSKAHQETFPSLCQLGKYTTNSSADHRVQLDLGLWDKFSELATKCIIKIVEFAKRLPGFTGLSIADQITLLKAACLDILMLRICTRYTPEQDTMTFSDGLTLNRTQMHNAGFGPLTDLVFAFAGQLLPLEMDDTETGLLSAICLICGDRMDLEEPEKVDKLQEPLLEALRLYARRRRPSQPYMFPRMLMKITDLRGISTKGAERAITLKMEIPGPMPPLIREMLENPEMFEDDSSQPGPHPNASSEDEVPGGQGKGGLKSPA
The experiment in a line: Percent maximal induction of human RAR-gamma receptor relative to ATRA; Inactive. It counts as functional.

The target in assay [5] is T2, Retinoic acid receptor alpha (Homo sapiens). The experiment in a line: Relative EC30 for human RAR-alpha receptor as EC30(compound) divided by EC30(ATRA); Inactive.
The target of assay [6] is T3, Retinoic acid receptor gamma (Homo sapiens). Put plainly: Relative EC30 for human RAR-gamma receptor as EC30(compound) divided by EC30(ATRA); Inactive.
The target is the same in assay [7]. Put plainly: Relative EC30 for human RAR-gamma receptor as EC30(compound) divided by EC30(ATRA); inactive.
Assay [8] concerns the target T1, Retinoic acid receptor beta (Homo sapiens). Put plainly: Relative IC50 for human RAR-beta receptor IC50(compound) divided by IC50(ATRA). The essentials: (§1)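 Competitive binding used nuclear extracts of BHK clones stably expressing human RAR-α, β or γ, selected in 250 nM methotrexate. Extracts were incubated with [³H]-ATRA (added as 10 nM solution) and unlabeled compound for 16 h at 4 °C. Free ligand was removed with charcoal/dextran, and the supernatant was counted. Nonspecific binding was taken as binding with 1000-fold excess unlabeled ligand. IC50 from logarithmic plots was divided by the IC50 of ATRA.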

Assay [9] concerns the target T2, Retinoic acid receptor alpha (Homo sapiens). The experiment in a line: Relative IC50 for human RAR-alpha receptor as IC50(compound) divided by IC50(ATRA). Put shortly: as §1
The target of assay [10] is T3, Retinoic acid receptor gamma (Homo sapiens). The experiment in a line: Relative IC50 for human RAR-gamma receptor as IC50(compound) divided by IC50(ATRA). The essentials:
as §1

Assay [11] deals with T1, Retinoic acid receptor beta (Homo sapiens). The experiment in a line: Relative EC30 for human RAR-beta receptor as EC30(compound) divided by EC30(ATRA).

The source of these data is ChEMBL document CHEMBL1131609, “Syntheses and structure-activity relationships of novel retinoid X receptor agonists” (J Med Chem, 1998).

Molecules are shown by their SMILES. Calls of active or inactive are those of the source. The calls are words filed in the database; no cut-off is given here.

Turning to `CCCC\C(=C(F)/C=C/C(C)=C/C(=O)O)c1ccc2c(c1)CCCN2C(C)C`, the “Relative EC30” value in [1], in assay [5] and in assay [6] was “inactive” in each case. The Efficacy result in assay [2], in assay [3] and in assay [4] was “inactive” each time.

On to `CCC\C(=C(F)/C=C/C(C)=C/C(=O)O)c1ccc2c(c1)CCCN2C(C)C`, for which the Efficacy result in [3] and in [4] was “inactive” throughout. The “Relative EC30” value in assay [5] and in assay [7] was “inactive” each time.

Consider `CC(/C=C/C=C(\C)c1ccc2c(c1)CCCN2C(C)C)=C\C(=O)O`, for which the Relative IC50 in [8] is 432; in [9] it was 372; in assay [10] it was 187.

Compound `CC\C(=C(F)/C=C/C(C)=C/C(=O)O)c1ccc2c(c1)CCCN2C(C)C` gave a Relative EC30 in [11] of 1600. The Efficacy result in assay [3] and in assay [4] was “inactive” each time.
